The test system of assay [1] is C26 (colon carcinoma) cell line. Nature of the assay: MTT cytotoxicity assay, C26. As to conditions: 24 h. The assay is classed as cell-based. Put shortly: (§1)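 Cells seeded at 5000 per well in Eagle's MEM with 10% fetal calf serum, 2 mM L-glutamine, penicillin and streptomycin, then held 24 h at 37 °C, 5% CO2. Serial concentrations of test compound in DMSO were added for 24 h, with PTX and DOX as references. MTT was added for 4 h at 37 °C. Formazan was dissolved in ethanol and read at 570 nm. Percent inhibition was computed against control and blank.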
(In general: Tetrazolium dyes change colour on reduction, which living cells bring about.)

Assay [2] deals with MCF7 (human breast cancer) cell line. Nature of the assay: MTT cytotoxicity assay, MCF7. As to conditions: MCF7, 24 h. The assay is classed as cell-based. Put shortly:
as §1

Assay [3] concerns BAEC (bovine aorta endothelial) normal cell line. Nature of the assay: MTT cytotoxicity assay, BAEC normal cells. It counts as cell-based. The settings on record: 24 h with compound, IC50 ± SEM. In short, it runs like this:
as §1

In a further assay the test system is MCF7 and C26 cell lines. Nature of the assay: MTT cytotoxicity, stated over both cancer cell lines together. As to conditions: Homo sapiens, MCF7, read-out: IC50 over MCF7 and C26. The assay is classed as cell-based. Put shortly: as §1
For assay [4], the system named is MCF7, A549 (non-small cell lung cancer) and HDFs (non-cancerous human dermal fibroblasts). The settings on record: doxorubicin value compared for healthy cells ref 20; cited from earlier work.

In publication PMC11959361 (RSC Advances, 2025) one finds IC50 data, which are given here for 17 compounds.

For orientation: IC50 means the concentration at which inhibition is half-maximal.

As for `Clc1ccc(Nc2nc(Cl)nc(Cl)n2)cc1` [1a, 4,6-Dichloro-N-(4-chlorophenyl)-1,3,5-triazin-2-amine], the IC50 in assay [1] stood at 13.5 ± 0.24 µM; in assay [2], 5.35 ± 1.05 µM.

Take `CC(=O)O[C@H]1C(=O)[C@@]2(C)[C@H]([C@H](OC(=O)c3ccccc3)[C@]3(O)C[C@H](OC(=O)[C@H](O)[C@@H](NC(=O)c4ccccc4)c4ccccc4)C(C)=C1C3(C)C)[C@]1(OC(C)=O)CO[C@@H]1C[C@@H]2O` [PTX, Paclitaxel, reference compound]: the half-inhibitory concentration (IC50) was 4.32 ± 0.52 µM in assay [1]; 2.67 ± 0.41 µM in assay [3] (Bos taurus, BAEC, 24 h); 2.35 to 4.32 µM in the assay on MCF7 and C26 cell lines; 2.35 ± 0.14 µM in assay [2].

`COc1ccc(Nc2nc(N3CCCCC3)nc(N3CCCCC3)n2)cc1` [2c, N-(4-Methoxyphenyl)-4,6-di(piperidin-1-yl)-1,3,5-triazin-2-amine]: the half-inhibitory concentration (IC50) in assay [1] is 99.4 ± 14.1 µM; in assay [3] (Bos taurus, BAEC, 24 h), 15.1 ± 1.98 µM; in assay [2], 50.9 ± 8.54 µM.

With `COc1cccc2c1C(=O)c1c(O)c3c(c(O)c1C2=O)C[C@@](O)(C(=O)CO)C[C@@H]3O[C@H]1C[C@H](N)[C@H](O)[C@H](C)O1` [DOX, Doxorubicin, reference compound], the IC50 in assay [1] is 8.06 ± 1.02 µM; in assay [3] (Bos taurus, BAEC, 24 h), 4.79 ± 0.53 µM; with MCF7 and C26 cell lines, 8.06 to 10.5 µM; in assay [4], 0.42 µM; in assay [2], 10.5 ± 0.86 µM.

Take `Cc1ccc(Nc2nc(N3CCCCC3)nc(N3CCCCC3)n2)cc1` [2d, 4,6-Di(piperidin-1-yl)-N-(p-tolyl)-1,3,5-triazin-2-amine]: the IC50 stood at 0.38 ± 0.23 µM in assay [1]; 1.84 ± 0.64 µM in assay [3] (Bos taurus, BAEC, 24 h); 6.54 ± 1.16 µM in assay [2].

Regarding `Fc1ccc(Nc2nc(N3CCOCC3)nc(N3CCOCC3)n2)cc1` [3b, N-(4-Fluorophenyl)-4,6-dimorpholino-1,3,5-triazin-2-amine], the 50% inhibitory concentration (IC50) in assay [1] is 24.5 ± 0.86 µM; in assay [3] (Bos taurus, BAEC, 24 h), 7.98 ± 0.97 µM; in assay [2], 6.19 ± 1.2 µM.

Take `O=[N+]([O-])c1ccc(Nc2nc(N3CCOCC3)nc(N3CCOCC3)n2)cc1` [3e, 4,6-Dimorpholino-N-(4-nitrophenyl)-1,3,5-triazin-2-amine]: the IC50 came out at 14.7 ± 1.7 µM in assay [1]; 86.3 ± 6.79 µM in assay [3]; 86.2 µM in assay [3] (Bos taurus, BAEC, 24 h); 13.7 ± 1.96 µM in assay [2].

With `Fc1ccc(Nc2nc(Cl)nc(Cl)n2)cc1` [1b, 4,6-Dichloro-N-(4-fluorophenyl)-1,3,5-triazin-2-amine], the IC50 in assay [1] turned out to be 9.1 ± 0.61 µM; in assay [2], 7.89 ± 1.8 µM.

Take `Clc1ccc(Nc2nc(N3CCCCC3)nc(N3CCCCC3)n2)cc1` [2a, N-(4-Chlorophenyl)-4,6-di(piperidin-1-yl)-1,3,5-triazin-2-amine]: the IC50 was 47.5 ± 2.86 µM in assay [1]; 49 ± 3.16 µM in assay [3] (Bos taurus, BAEC, 24 h); 23.6 ± 2.56 µM in assay [2].

Regarding `O=[N+]([O-])c1ccc(Nc2nc(N3CCCCC3)nc(N3CCCCC3)n2)cc1` [2e, N-(4-Nitrophenyl)-4,6-di(piperidin-1-yl)-1,3,5-triazin-2-amine], the IC50 in assay [1] worked out at 8.28 ± 1.9 µM; in assay [3] (Bos taurus, BAEC, 24 h) it was 315 ± 9.53 µM; in assay [2], 26.1 ± 1.86 µM.

As to `Cc1ccc(Nc2nc(Cl)nc(Cl)n2)cc1` [1d, 4,6-Dichloro-N-(p-tolyl)-1,3,5-triazin-2-amine], the IC50 in assay [1] was 9.99 ± 0.59 µM; in assay [2] it was 0.2 ± 0.11 µM.

For `Fc1ccc(Nc2nc(N3CCCCC3)nc(N3CCCCC3)n2)cc1` [2b, N-(4-Fluorophenyl)-4,6-di(piperidin-1-yl)-1,3,5-triazin-2-amine], the IC50 in assay [1] was found to be 33.6 ± 1.86 µM; in assay [3] (Bos taurus, BAEC, 24 h), 21.2 ± 2.4 µM; in assay [2], 32.9 ± 4.23 µM.

Regarding `COc1ccc(Nc2nc(N3CCOCC3)nc(N3CCOCC3)n2)cc1` [3c, N-(4-Methoxyphenyl)-4,6-dimorpholino-1,3,5-triazin-2-amine], the IC50 in assay [1] was found to be 76.8 ± 8.45 µM; in assay [3] (Bos taurus, BAEC, 24 h), 2.01 ± 0.59 µM; in assay [2] it was 43.5 ± 4.23 µM.

In the case of `O=[N+]([O-])c1ccc(Nc2nc(Cl)nc(Cl)n2)cc1` [1e, 4,6-Dichloro-N-(4-nitrophenyl)-1,3,5-triazin-2-amine], the IC50 in assay [1] amounted to 48.3 ± 1.94 µM; in assay [2], 10.3 ± 1.51 µM.

On to `COc1ccc(Nc2nc(Cl)nc(Cl)n2)cc1` [1c, 4,6-Dichloro-N-(4-methoxyphenyl)-1,3,5-triazin-2-amine], for which the IC50 in assay [1] is 9.89 ± 0.17 µM; in assay [2], 1.77 ± 0.05 µM.

Take `Cc1ccc(Nc2nc(N3CCOCC3)nc(N3CCOCC3)n2)cc1` [3d, 4,6-Dimorpholino-N-(p-tolyl)-1,3,5-triazin-2-amine]: the IC50 in assay [1] was 16.3 ± 2.22 µM; in assay [3] (Bos taurus, BAEC, 24 h), 0.57 ± 0.24 µM; in assay [2] it was 22.3 ± 1.49 µM.

As to `Clc1ccc(Nc2nc(N3CCOCC3)nc(N3CCOCC3)n2)cc1` [3a, N-(4-Chlorophenyl)-4,6-dimorpholino-1,3,5-triazin-2-amine], the IC50 was 1.21 ± 0.47 µM in assay [1]; 41.2 ± 2.55 µM in assay [3] (Bos taurus, BAEC, 24 h); 42.4 ± 4.48 µM in assay [2].
